Consider ten molecules from ChEMBL document CHEMBL1132437, “Synthesis and antimicrobial activity of 4H-4-oxoquinolizine derivatives: consequences of structural modification at the C-8 position” (1999).

Common to all, as to assay type: functional
For test [1], the system named is Staphylococcus aureus. Description: In vivo efficacy against Staphylococcus aureus NCTC 10649M in mouse. As to conditions: Staphylococcus aureus; read-out: ED50. The essentials: (§1)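 Mouse protection model: mice infected intravenously with 100-fold LD50 of the organism. Compound given by subcutaneous injection or oral gavage at 1 and 5 h after infection, over a dose range. Deaths tracked for 7 days post-inoculation. ED50 is the dose giving 50% survival of treated mice over the trial.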

The subject of test [2] is Staphylococcus aureus. Description: In vitro antibacterial activity against gram-positive Staphylococcus aureus NCTC 10649M. The settings on record: Staphylococcus aureus, NCTC 10649; read-out: MIC. The method, boiled down:
(§2)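 Agar dilution MIC determination following the National Committee for Clinical Laboratory Standards recommendations.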

Test [3] has as its system Pseudomonas aeruginosa. The test is described as follows: In vitro antibacterial activity against gram negative P. aeruginosa DPHP 5263. The settings on record: Pseudomonas aeruginosa, DPHP 5263; read-out: MIC. The essentials:
as §2

In test [4] the test system is Streptococcus pneumoniae. Description: In vivo efficacy against Streptococcus pneumoniae ATCC 6303 in mouse protection test after s.c. administration. The settings on record: Streptococcus pneumoniae, sc; read-out: ED50. The method, boiled down: as §1
Test [5] concerns Pseudomonas aeruginosa. Description: In vitro antibacterial activity against Gram-negative Pseudomonas aeruginosa 5007. The settings on record: Pseudomonas aeruginosa; read-out: MIC. The essentials:
as §2

For test [6], the system named is Escherichia coli. Description: In vivo efficacy against Escherichia coli JUHL in mouse protection test after subcutaneous administration. The settings on record: Escherichia coli, sc; read-out: ED50. The essentials: as §1
Test [7] relates to Pseudomonas aeruginosa. Description: In vivo efficacy against Pseudomonas aeruginosa 5007 in mouse protection test after subcutaneous administration. The settings on record: Pseudomonas aeruginosa, sc; read-out: ED50. The method, boiled down:
as §1

The test system of test [8] is Staphylococcus aureus. The test is described as follows: In vivo efficacy against Staphylococcus aureus NCTC 10649M in mouse protection test after p.o. administration. The settings on record: Staphylococcus aureus, po; read-out: ED50. The essentials:
as §1

Test [9] concerns Mus musculus. Description: In vivo efficacy against Streptococcus pneumoniae ATCC 6303 in mouse protection test after administration by oral gavage. The method, boiled down: as §1
The test system of test [10] is Escherichia coli. The test is described as follows: In vivo efficacy against Escherichia coli JUHL in mouse protection test after p.o. administration. As to conditions: Escherichia coli, po; read-out: ED50. The method, boiled down:
as §1

In test [11] the test system is Streptococcus pyogenes. The test is described as follows: In vitro antibacterial activity against gram positive Streptococcus pyogenes 930. The settings on record: Streptococcus pyogenes; read-out: MIC. The essentials:
as §2

The subject of test [12] is Pseudomonas aeruginosa. The test is described as follows: In vivo efficacy against Pseudomonas aeruginosa 5007 in mouse protection test after administration by oral gavage. As to conditions: Pseudomonas aeruginosa, po; read-out: ED50. The method, boiled down:
as §1

For test [13], the system named is Staphylococcus aureus. Description: In vitro antibacterial activity against gram-positive Staphylococcus aureus 1775. The settings on record: Staphylococcus aureus; read-out: MIC. The method, boiled down:
as §2

The test system of test [14] is Escherichia coli. Description: In vitro antibacterial activity against gram negative Escherichia coli KNK 437. As to conditions: Escherichia coli; read-out: MIC. The essentials: as §2
In test [15] the test system is Enterococcus faecium. The test is described as follows: In vitro antibacterial activity against gram-positive Enterococcus faecium ATCC 8043. The settings on record: Enterococcus faecium, ATCC 8043; read-out: MIC. The essentials: as §2
The subject of test [16] is Burkholderia cepacia. Description: In vitro antibacterial activity against gram negative Pseudomonas cepacia 2961. As to conditions: Burkholderia cepacia; read-out: MIC. The method, boiled down:
as §2

≈ marks a conversion by molar mass, not a printed value.

What is called ED50 is the dose at which the effect has come halfway, by size or by number of responders. A word on the MIC: it is the smallest concentration in the dilution series that meets the test's criterion for growth inhibition. In the case of `Cc1c(N2C[C@H](C3CC3)[C@@H](N)C2)c(F)cn2c(=O)c(C(=O)O)cc(C3CC3)c12`, the ED50 in test [1] was 3 mg/kg; in test [4] it was over 8 mg/kg; in test [6], 1.2 mg/kg; in [7], over 32 mg/kg; in [8] it was 11.2 mg/kg; in [9], over 50 mg/kg. Besides, the ED50 in [10] is over 10 mg/kg; in test [12], over 50 mg/kg. The MIC in [2] turned out to be 0.02 µg/mL (≈ 0.0519 µM); in test [3] it was 12.5 µg/mL (≈ 32.4 µM); in [5], 0.39 µg/mL (≈ 1.01 µM); in test [11] it was 0.1 µg/mL (≈ 0.259 µM); in test [13] it was 0.78 µg/mL (≈ 2.02 µM); in test [14], 0.2 µg/mL (≈ 0.519 µM). The MIC was 0.1 µg/mL (≈ 0.259 µM) in test [15] and 1.56 µg/mL (≈ 4.05 µM) in [16].
In the case of `Cc1c(N2CCC(N(C)C3CC3)C2)c(F)cn2c(=O)c(C(=O)O)cc(C3CC3)c12` (centres undefined), the MIC turned out to be 0.05 µg/mL (≈ 0.125 µM) in [2]; 100 µg/mL (≈ 250 µM) in test [3]; 0.78 µg/mL (≈ 1.95 µM) in test [5]; 0.2 µg/mL (≈ 0.501 µM) in [11]; 1.56 µg/mL (≈ 3.91 µM) in test [13]; 0.39 µg/mL (≈ 0.976 µM) in test [14]. The MIC in [15] came to 0.2 µg/mL (≈ 0.501 µM); in [16], 3.1 µg/mL (≈ 7.76 µM).
For the molecule `Cc1c(N2CC[C@@H](C)[C@@H](N)C2)c(F)cn2c(=O)c(C(=O)O)cc(C3CC3)c12`, the MIC came to 0.1 µg/mL (≈ 0.268 µM) in test [2]; 12.5 µg/mL (≈ 33.5 µM) in test [3]; 1.56 µg/mL (≈ 4.18 µM) in test [5]; 0.39 µg/mL (≈ 1.04 µM) in [11]; 3.1 µg/mL (≈ 8.3 µM) in test [13]; 0.78 µg/mL (≈ 2.09 µM) in [14]. Further, the minimal inhibitory concentration (MIC) came to 0.39 µg/mL (≈ 1.04 µM) in test [15] and 6.2 µg/mL (≈ 16.6 µM) in test [16].
Turning to `Cc1c(N2CC[C@H](NCC(F)(F)F)C2)c(F)cn2c(=O)c(C(=O)O)cc(C3CC3)c12`, the MIC in test [2] is 0.02 µg/mL (≈ 0.0468 µM); in test [3], over 100 µg/mL; in test [5], 3.1 µg/mL (≈ 7.25 µM); in test [11], 0.39 µg/mL (≈ 0.912 µM); in test [13], 0.78 µg/mL (≈ 1.82 µM); in test [14], 1.56 µg/mL (≈ 3.65 µM). Further, the MIC in test [15] was 0.39 µg/mL (≈ 0.912 µM); in test [16], 3.1 µg/mL (≈ 7.25 µM).
As for `Cc1c(N2CCCCC2)c(F)cn2c(=O)c(C(=O)O)cc(C3CC3)c12`, the MIC in test [2] is 0.05 µg/mL (≈ 0.145 µM); in [3], over 100 µg/mL; in [5] it was 3.1 µg/mL (≈ 9 µM); in [11], 0.2 µg/mL (≈ 0.581 µM); in test [13], 0.78 µg/mL (≈ 2.26 µM); in [14], 3.1 µg/mL (≈ 9 µM). In addition, the MIC in test [15] was found to be 0.39 µg/mL (≈ 1.13 µM); in test [16], 3.1 µg/mL (≈ 9 µM).
Regarding `Cc1c(N2C[C@@H]3CCCC[C@]3(CN)C2)c(F)cn2c(=O)c(C(=O)O)cc(C3CC3)c12`, the ED50 in [1] is 1.8 mg/kg; in test [6], over 5 mg/kg; in test [7], over 32 mg/kg; in test [8] it was 17.7 mg/kg; in [10], over 20 mg/kg; in [12], over 50 mg/kg. For the same molecule, the MIC in [2] worked out at 0.002 µg/mL (≈ 0.00484 µM); in test [3], 50 µg/mL (≈ 121 µM); in test [5], 3.1 µg/mL (≈ 7.5 µM); in test [11], 0.02 µg/mL (≈ 0.0484 µM); in test [13], 0.2 µg/mL (≈ 0.484 µM); in test [14], 1.56 µg/mL (≈ 3.77 µM). The values for the MIC in [15] and in test [16] were 0.02 µg/mL (≈ 0.0484 µM) and 3.1 µg/mL (≈ 7.5 µM), respectively.
Turning to `Cc1c(N2C[C@H](N)[C@H](C3CC3)C2)c(F)cn2c(=O)c(C(=O)O)cc(C3CC3)c12`, the MIC in [2] is 0.02 µg/mL (≈ 0.0519 µM); in [3], 12.5 µg/mL (≈ 32.4 µM); in test [5], 0.39 µg/mL (≈ 1.01 µM); in test [11], 0.1 µg/mL (≈ 0.259 µM); in test [13], 0.78 µg/mL (≈ 2.02 µM); in [14], 0.2 µg/mL (≈ 0.519 µM). For the same molecule, the MIC stood at 0.1 µg/mL (≈ 0.259 µM) in [15] and 1.56 µg/mL (≈ 4.05 µM) in test [16].
In the case of `Cc1c(N2C[C@@H]3COC[C@]3(CN)C2)c(F)cn2c(=O)c(C(=O)O)cc(C3CC3)c12`, the MIC worked out at 0.01 µg/mL (≈ 0.0249 µM) in [2]; 6.2 µg/mL (≈ 15.4 µM) in [3]; 6.2 µg/mL (≈ 15.4 µM) in [5]; 0.02 µg/mL (≈ 0.0498 µM) in test [11]; 3.1 µg/mL (≈ 7.72 µM) in test [13]; 0.1 µg/mL (≈ 0.249 µM) in test [14]. Further, the MIC in [15] was found to be 0.05 µg/mL (≈ 0.125 µM); in test [16] it was 6.2 µg/mL (≈ 15.4 µM).
`Cc1c(N2C[C@H]3CCNC[C@@H]3C2)c(F)cn2c(=O)c(C(=O)O)cc(C3CC3)c12`: the MIC in test [2] stood at 0.05 µg/mL (≈ 0.13 µM); in [3], 6.2 µg/mL (≈ 16.1 µM); in [5], 0.39 µg/mL (≈ 1.01 µM); in [11], 0.05 µg/mL (≈ 0.13 µM); in test [13] it was 6.2 µg/mL (≈ 16.1 µM); in test [14] it was 0.2 µg/mL (≈ 0.519 µM). Moreover, the MIC in test [15] worked out at 0.2 µg/mL (≈ 0.519 µM); in [16], 0.39 µg/mL (≈ 1.01 µM).
For the molecule `Cc1c(N2CCCC(N)C2)c(F)cn2c(=O)c(C(=O)O)cc(C3CC3)c12` (centres undefined), the MIC in [2] stood at 0.01 µg/mL (≈ 0.0278 µM); in test [3], 3.1 µg/mL (≈ 8.63 µM); in [5], 0.2 µg/mL (≈ 0.556 µM); in test [11] it was 0.02 µg/mL (≈ 0.0556 µM); in test [13], 0.39 µg/mL (≈ 1.09 µM); in [14], 0.1 µg/mL (≈ 0.278 µM). Also, the MIC in test [15] stood at 0.05 µg/mL (≈ 0.139 µM); in test [16], 0.78 µg/mL (≈ 2.17 µM).
